{"source": "ChEMBL document CHEMBL1125849", "about": "“Synthesis of the 2-amino-4-phosphonobutanoic acid analogues (E)- and (Z)-2-amino-2,3-methano-4-phosphonobutanoic acid and their evaluation as inhibitors of hippocampal excitatory neurotransmission” (J Med Chem, 1991)", "format_in_all_cases": "functional", "key": {"Rattus norvegicus [1]": {"species": "Rattus norvegicus", "assay": "Inhibitory activity against Hippocampal Excitatory Neurotransmission using lateral perforant path (LPP)in rat hippocamapl slice Tested as racemic mixtures", "method_in_brief": "(§1)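 Rat transverse hippocampal slices (450 μm) from urethane-anesthetized animals, held in oxygenated bicarbonate medium, pH 7.4. Recording in a microperfusion chamber at 34 °C. Field potentials in the dentate molecular layer: outer third for LPP, middle third for MPP. Placement checked with L-AP4. Drug started at threshold and doubled every 4 min. IC50 taken from fractional response versus log concentration, as a weighted mean.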"}, "Rattus norvegicus [2]": {"species": "Rattus norvegicus", "assay": "Inhibitory activity against Hippocampal Excitatory Neurotransmission using medial perforant path (MPP) in rat hippocamapl slice Tested as racemic mixtures", "method_in_brief": "as §1"}, "[3]": {"assay": "Ratio is IC50 vales of medial perforant path (MPP) to that of lateral perforant path (LPP)", "method_in_brief": "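Ratio of MPP to LPP IC50 values from rat hippocampal slice field-potential recordings. Dentate molecular layer recorded, middle third (MPP) and outer third (LPP), at 34 °C. Concentration doubled every 4 min. Each IC50 is a weighted mean taken from fractional-response versus log-concentration curves.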"}, "[4]": {"details": "Rattus norvegicus, Perforant path"}}}
{"smiles": "N[C@]1(C(=O)O)CC[C@H](P(=O)(O)O)C1", "values": [{"measurement": "IC50", "setting": "Rattus norvegicus [1]; [4]", "result": 130, "unit": "µM"}, {"measurement": "IC50", "setting": "Rattus norvegicus [2]; [4]", "result": 1850, "unit": "µM"}, {"measurement": "Ratio", "setting": "[3]", "result": 31}]}
{"smiles": "N[C@]1(C(=O)O)CC[C@@H](P(=O)(O)O)C1", "values": [{"measurement": "IC50", "setting": "Rattus norvegicus [1]; [4]", "result": 960, "unit": "µM"}, {"measurement": "IC50", "setting": "Rattus norvegicus [2]; [4]", "result": 2400, "unit": "µM"}, {"measurement": "Ratio", "setting": "[3]", "result": 2.5}]}
{"smiles": "N[C@@H](CCP(=O)(O)O)C(=O)O", "values": [{"measurement": "Ratio", "setting": "[3]", "result": 18}]}
{"smiles": "NC1(C(=O)O)CC1CP(=O)(O)O", "note": "(stereo in doubt; 5)", "values": [{"measurement": "IC50", "setting": "Rattus norvegicus [1]", "result": 18, "unit": "µM"}, {"measurement": "IC50", "setting": "Rattus norvegicus [2]", "result": 1580, "unit": "µM"}, {"measurement": "Ratio", "setting": "[3]", "result": 88}]}
{"smiles": "NC1(C(=O)O)CC1CP(=O)(O)O", "note": "(stereo in doubt; 6)", "values": [{"measurement": "IC50", "setting": "Rattus norvegicus [1]; [4]", "result": 17, "unit": "µM"}, {"measurement": "IC50", "setting": "Rattus norvegicus [2]", "result": 81, "unit": "µM"}, {"measurement": "Ratio", "setting": "[3]", "result": 4.8}]}
